CHO parental Ca – counter-screen for OX1R antagonists: effect in parental CHO cells. parental CHO-K1, ATP-induced calcium, Fluo-8 fluorescence. inhibition, % at 5.6 µM. 330,000 tested, 0.63% active. AID 463079;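 active means inhibition above that plate's mean sample inhibition plus 3 SD, cut at about 26% in these data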
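Assay system: untransfected parental CHO cell line. Also added: ATP agonist challenge. Dosing: one dose, 5.6 µM nominal. Measured by: Fluo-8 fluorescence. Read-out: % inhibition. Benchmarks: ATP wells versus no-ATP DMSO wells. Repeats: no replicates.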
TAAR1 agonist – human TAAR1 agonism. Q96RJ0. CHO RD-HGA16 TAAR1, Fluo-8 calcium fluorescence; vehicle wells 0%, saturating PEA agonist 100%. activation, % at 3 µM. 360,000 tested, 0.99% active;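 active means activation above the mean activation of all test compounds in the run plus 3 SD, cut at about 38% in these data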
Target sequence (Q96RJ0 whole entry, looked up): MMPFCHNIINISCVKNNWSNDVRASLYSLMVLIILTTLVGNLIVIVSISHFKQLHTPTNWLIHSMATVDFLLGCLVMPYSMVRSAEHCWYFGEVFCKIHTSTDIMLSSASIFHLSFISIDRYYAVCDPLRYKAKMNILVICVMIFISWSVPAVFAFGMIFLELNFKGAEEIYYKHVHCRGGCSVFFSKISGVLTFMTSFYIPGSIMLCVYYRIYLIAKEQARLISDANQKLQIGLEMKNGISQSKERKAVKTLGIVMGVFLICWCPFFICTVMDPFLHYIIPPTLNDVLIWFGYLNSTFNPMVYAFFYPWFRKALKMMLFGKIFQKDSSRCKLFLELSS
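test system = CHO RD-HGA16 cells carrying human TAAR1 plus Gα16 | schedule = 17-24 h seeding, 75 min 37 °C dye, 30 min RT | compound dosing = 3 µM single concentration | control set = DMSO and PEA EC100 | replicates = n 1 | signal = Fluo-8 fluorescence, 5 s baseline then 140 s kinetic read | measure = percent activation vs PEA EC100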
TAAR1 antagonist – human TAAR1 antagonism; Q96RJ0; CHO RD-HGA16 TAAR1, Fluo-8 calcium fluorescence, antagonist; inhibition, % at 3 µM; 360,000 tested, 1.5% active; AID 624466;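 active means inhibition above a per-plate cutoff, the mean inhibition of test compounds on that plate plus 3 SD, cut at about 49% in these data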
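System: CHO RD-HGA16 cells bearing hTAAR1. Reagent: EC80 β-phenethylamine stimulus. Schedule: seeding 17-24 h prior, 75-min 37 °C, 30-min RT dye loading. Signal: Fluo-8 intracellular calcium dye fluorescence, real-time kinetic reads. Read-out: % inhibition from peak post-agonist over basal fluorescence ratio. Benchmarks: vehicle wells and EC80 agonist wells. Replicates: n of 1.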
OX1R antag-1 – blocks the human orexin 1 receptor; 330,000 tested, 0.43% active; CHO/OX1R cells, Fluo-8 calcium fluorescence, orexin A; inhibition, % at 5 µM;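 active means inhibition above its plate's threshold, mean inhibition of all tested compounds on the plate plus 3 SD, cut at about 37% in these data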
OX1R antag-2 – OX1R (human) antagonism | OX1R-expressing cells, FRET antagonist read-out | inhibition, % at 6.6 µM | 330,000 tested, 1.8% active | O43613 | AID 485270; in the data active means inhibition mostly above about 38%, no sharp cut-off; inactive means mostly below about 40%
GPR7 antag – blocks human GPR7 receptor signaling; GPR7-expressing cells, fluorescence antagonist assay; inhibition, % at 4.4 µM; 290,000 tested, 1.1% active; AID 1861; in the data active means inhibition above about 16%, passing the limit was not always enough;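 further: cells stimulated with the agonist NPW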
Hits are given with their value; - = inactive; . = no result shown. Compounds with a hit are over-represented: about 4.5% of the library has one in this group of screens.

SMILES	CHO parental Ca	TAAR1 agonist	TAAR1 antagonist	OX1R antag-1	OX1R antag-2	GPR7 antag
Cc1ccc(OCCCCN2CCc3ccccc3C2)cc1	-	40.5	-	-	-	-
CS(=O)(=O)c1ccc(C(=O)OCC(=O)NC(=O)C2CCCCC2)cc1[N+](=O)[O-]	-	-	-	-	49	-
CCOC(=O)C1CCCN(C2CC(=O)N(c3cccc(C(F)(F)F)c3)C2=O)C1 (centres undefined)	-	43	-	-	-	-
CCc1ccc(NC(=O)c2cc3c(C)nc4ccccc4c3o2)cc1	-	-	-	-	59.9	-
CC(C)Cn1c(N)c(C(=O)COC(=O)c2cc(S(=O)(=O)N3CCOCC3)ccc2Br)c(=O)n(C)c1=O	-	-	54	-	-	.
O=C(Nc1cc(Sc2ccccn2)cc([N+](=O)[O-])c1)c1ccc([N+](=O)[O-])cc1	41	-	-	44	-	-
CC(=O)[C@@]1(O)Cc2c(O)c3c(c(O)c2[C@H](O[C@H]2C[C@H](N)[C@H](O)[C@H](C)O2)C1)C(=O)c1ccccc1C3=O	.	66	-	.	.	.
c1ccc2c(c1)oc1c(-c3cccc4nccn34)cccc12	.	-	-	.	.	.
Cc1cc(C(=O)NCC(c2ccco2)N2CCCC2)c2ccccc2n1 (centres undefined)	-	-	-	-	-	.
O=C(NCCc1ccccc1)C(=O)NC1CCCCC1	-	-	-	-	-	-
O=Cc1ccc(OCC(=O)N2CCc3ccccc32)c(Br)c1	.	-	-	.	.	.
COC(=O)C1=C(C)NC(C)=C(C(=O)OC)C(N2C(=O)CCC2=O)C1 (centres undefined)	.	-	-	.	.	.
O=C(CNC(=O)c1ccco1)N=Nc1c(O)[nH]c2ccc(Br)cc12	-	38	-	-	36	-
COc1cccc(/C=N/Nc2ccnc(=O)[nH]2)c1O	-	-	-	-	-	-
Cc1ccc(-c2csc(N/N=C/c3ccco3)n2)cc1	-	-	-	-	-	-
Nc1[nH]c(C(=O)c2ccccc2)c(-c2cccc3ccccc23)c1C(=O)NCc1ccc(F)c(F)c1	.	-	-	.	.	.
O=C(NCCCN1CCOCC1)C(=O)N/N=C/c1cccc2ccccc12	-	-	-	-	49	-
COc1ccc(C(=O)C[n+]2ccc(-c3nnc4n3CCCCC4)cc2)cc1	-	-	-	-	44	-
Cc1c(C(=O)OCC(=O)N(C)Cc2ccccc2)oc2ccccc12	-	-	-	-	60.2	.
CCC1=C(Nc2ccccc2)COC1=O	.	-	-	.	.	.
O=C1C(Oc2ccc(Cl)cc2)C(c2ccc3c(c2)OCO3)N1CC1CCCO1 (centres undefined)	-	-	50	-	-	-
O=C(CCl)Nc1ncc(S(=O)(=O)c2ccc([N+](=O)[O-])cc2)s1	-	-	-	-	-	.
CC(C)(C)OC(=O)N1C[C@H](O)C[C@H]1C(=O)OCC(=O)c1ccc([N+](=O)[O-])cc1	-	-	-	-	37	-
Cc1ccc(NC(=O)CN(C)C(=O)c2cccnc2Nc2cccc(C(F)(F)F)c2)cc1	-	-	-	-	-	-
O=C(Nc1ccc([N+](=O)[O-])cc1)c1ccccc1	-	-	-	-	-	-
SMILES	CHO parental Ca	TAAR1 agonist	TAAR1 antagonist	OX1R antag-1	OX1R antag-2	GPR7 antag
CC(=NNc1nc2ccccc2s1)c1ccncn1	.	-	64	.	.	.
OC(CN(c1ccccc1)c1ccccc1)Cn1cnc2ccccc21 (centres undefined)	-	-	57	-	-	-
CCn1c(C)c(C(C)=O)c(N2CCN(C(c3ccccc3)c3ccccc3)CC2)nc1=S	-	-	50	-	-	-
Cc1cc(C(=O)N2CCC2(C)C(=O)O)c(C)o1 (centres undefined)	.	-	-	.	.	.
Nc1nn(-c2ccccc2)c(N)c1N=Nc1cccc(F)c1	-	-	-	-	-	-
O=C(NNC(=O)c1ccccc1[N+](=O)[O-])c1cccs1	-	-	-	-	-	-
CC1(C(=O)NS(=O)(=O)c2cccc(C#N)c2)CCN1C(=O)Cc1cc(F)ccc1F (centres undefined)	.	-	-	.	.	.
COC(=O)[C@]12CCCCC=C1N(CCC1=CCCCC1)C(=O)[C@H](CC(=O)NCc1cccc(C(F)(F)F)c1)C2	.	-	-	.	.	.

Screening data: PubChem, The Scripps Research Institute Molecular Screening Center
